Measurements reported in ChEMBL document CHEMBL1153425, “Inhibitory effects of sesquiterpene lactones isolated from Eupatorium chinense L. on IgE-mediated degranulation in rat basophilic leukemia RBL-2H3 cells and passive cutaneous anaphylaxis reaction in mice” (Bioorg Med Chem, 2009).
Active and inactive are the calls of the source. The rule behind the calls is not given here.

What was measured:
RBL-2H3 [1] = test: Inhibition of DNP/BSA-stimulated intracellular calcium release in IgE-sensitized rat RBL2H3 cells at 10 uM after 30 mins by fluorimetry; format: functional, cell-based
How it was run: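 IgE-sensitized (0.45 µg/ml anti-DNP IgE, 24 h) RBL-2H3 cells at 5×10^4/well are loaded with Fluo-3 AM for 1 h. They are then incubated 30 min in loading buffer containing 10 µM compound. Ca2+ change after DNP-BSA (10 µg/ml) is read by fluorescence plate reader, ex 490/em 530 nm. Values are mean ± SEM, n=32.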

RBL-2H3 [2] = test: Inhibition of DNP/BSA-stimulated JNK1/2 phosphorylation in IgE-sensitized rat RBL2H3 cells after 10 mins by Western blot; format: functional, cell-based
How it was run: (§1)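 Compound-treated, IgE-sensitized RBL-2H3 cells are stimulated with DNP-BSA for 10 min and lysed in RIPA buffer with protease and phosphatase inhibitors. Lysate (20 µg protein) is run on SDS-PAGE and blotted to PVDF. Membranes are blocked with 5% milk/TPBS and probed with primary antibodies, then […] secondaries. Detection is by ECL chemiluminescence.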

RBL-2H3 [3] = test: Inhibition of DNP/BSA-stimulated ERK1/2 phosphorylation in IgE-sensitized rat RBL2H3 cells after 10 mins by Western blot; format: functional, cell-based; how it was run: as §1
RBL-2H3 [4] = test: Inhibition of A-23187-stimulated beta-hexosamonidase release in IgE-sensitized rat RBL2H3 cells at 5 to 10 uM after 30 mins; format: functional, cell-based
[5] = test system: Radical scavenging activity; test: Antioxidant activity assessed as DPPH-radical scavenging activity at 10 uM; format: functional
RBL-2H3 [6] = test: Inhibition of DNP/BSA-stimulated p38MAPK phosphorylation in IgE-sensitized rat RBL2H3 cells after 10 mins by Western blot; format: functional, cell-based; how it was run: as §1
RBL-2H3 [7] = test: Inhibition of DNP/BSA-stimulated intracellular ROS release in IgE-sensitized rat RBL2H3 cells at 10 uM after 30 mins using CM-H2DCF-DA probe by fluorimetry; format: functional, cell-based
How it was run: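 IgE-sensitized RBL-2H3 cells (5×10^4/well) are loaded with 10 µM CM-H2DCF-DA for 30 min at 37 °C and washed with PBS. They are then exposed 30 min to 10 µM compound and stimulated with DNP-BSA (10 µg/ml). DCF fluorescence is read at ex 490/em 530 nm.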

RBL-2H3 [8] = test: Inhibition of DNP/BSA-stimulated ratio of phospho-Akt to total-Akt level in IgE-sensitized rat RBL2H3 cells after 10 mins by Western blot; format: functional, cell-based; how it was run: as §1
RBL-2H3 [9] = test: Inhibition of DNP/BSA-stimulated histamine release in IgE-sensitized rat RBL2H3 cells at 5 to 10 uM after 30 mins by fluorimetry; format: functional, cell-based
How it was run: (§2)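 RBL-2H3 cells are plated at 5×10^5 cells/ml, cultured 1 h, then sensitized 24 h with mouse anti-DNP IgE (0.45 µg/ml). After washes, cells sit in Siraganian buffer (pH 7.2; 5.6 mM glucose, 1 mM CaCl2, 0.1% BSA) at 37 °C for 10 min. They are pretreated with 5 or 10 µM compound at 37 °C for 30 min, then challenged with DNP-BSA (10 µg/ml) for 10 min. The reaction is stopped on ice and supernatant taken. Read-outs: β-hexosaminidase by 1 mM p-nitrophenyl-N-acetyl-β-D-glucosaminide in citrate pH 4.5, 37 °C 1 h, A405; histamine by n-butanol/chloroform extraction and o-phthalaldehyde fluorescence (ex 360/em 450), expressed as % inhibition relative to positive and negative controls. Values are mean ± SEM, n=10.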

RBL-2H3 [10] = test: Inhibition of DNP/BSA-stimulated beta-hexosamonidase release in IgE-sensitized rat RBL2H3 cells at 5 to 10 uM after 30 mins by colorimetry; format: functional, cell-based; how it was run: as §2

Row | Compound | Activity (RBL-2H3 [1]) | Activity (RBL-2H3 [2]) | Activity (RBL-2H3 [3]) | Activity (RBL-2H3 [4]) | Activity [5] | Activity (RBL-2H3 [6]) | Activity (RBL-2H3 [7]) | Activity (RBL-2H3 [8]) | Activity (RBL-2H3 [9]) | Activity (RBL-2H3 [10])
1 | C=C1C(=O)O[C@@H]2/C=C(\C)C[C@H](O)/C=C(\C)C[C@@H](OC(=O)/C(=C\C)CO)[C@@H]12 | Active | inactive | inactive | Active | inactive | Active | inactive | Active | Active | Active
2 | C=C1C(=O)O[C@@H]2/C=C(\C)[C@@H](O)C/C=C(/C=O)C[C@@H](OC(=O)C(C)CC)[C@@H]12 (stereo not given in full) | Active | inactive | inactive | Active | inactive | Active | inactive | Active | Active | Active
3 | C=C1C(=O)O[C@H]2/C=C(/C)[C@H](OC(C)=O)C[C@@H]3O[C@]3(C)C[C@@H](OC(=O)/C(=C/C)CO)[C@@H]12 | – | inactive | inactive | – | inactive | Active | inactive | Active | – | –
4 | C=C1C(=O)O[C@H]2/C=C(/C)[C@@H](OC(C)=O)C/C=C(\CO)C[C@@H](OC(=O)C(C)CC)[C@@H]12 (stereo not given in full) | – | inactive | inactive | – | inactive | Active | inactive | Active | – | –
5 | C=C1C(=O)O[C@@H]2/C=C(/C)[C@@H](OC(C)=O)C[C@H]3O[C@]3(C)C[C@@H](OC(=O)/C(=C/C)CO)[C@@H]12 | – | inactive | inactive | – | inactive | Active | inactive | Active | – | –
6 | C=C1C(=O)O[C@H]2/C=C(/C)[C@@H](OC(C)=O)C/C=C(\C)C[C@@H](OC(=O)/C(=C/C)CO)[C@@H]12 | – | inactive | inactive | – | inactive | Active | inactive | Active | – | –
7 | C=C1C(=O)O[C@@H]2/C=C(\C)[C@@H](O)C/C=C(\C)C[C@@H](OC(=O)/C(=C\C)CO)[C@@H]12 | – | inactive | inactive | – | inactive | Active | inactive | Active | – | –
